Results taken from the RNAGym collection of RNA variant scans (doi:10.1126/science.aae0568).
This sample holds only a part of the variants without activity.

B1: tRNA (parent)
chain: GUUCCGUUGGCGUAAUGGUAACGCGUCUCCCUCCUAAGGAGAAGACUGCGGGUUCGAGUCCCGUACGGAACG

Variants of: B1
Experiment: yeast fitness relative to wild type (ratio to wild type); higher = fitter; tRNA-Arg(CCU), competitive growth, 37 C, YPD
Summary of the method: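 Changes in genotype frequencies gave Darwinian fitness relative to wild type. Frequencies were read by 100-nucleotide paired-end sequencing of gene amplicons before and after pooled Saccharomyces cerevisiae strains, carrying tRNA-Arg(CCU) gene variants at the native locus, were competed in YPD at 37°C for 24 hours in six replicates. A genotype was kept only with ≥ 100 starting reads, and estimates < 0.5 were set to 0.5.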

| Variant | yeast fitness |
| --- | --- |
| G12A U28C | 1.06 |
| U2A C22G C62U G63C | ≤ 0.5 |
| G6C C31A A36C G44A A57U C66A | ≤ 0.5 |
| U3A A14C A21C G41A G44C U47C C49U G56A | ≤ 0.5 |
| U3C A21G C34G A69C | ≤ 0.5 |
| G9A A21C C22A C66U | ≤ 0.5 |
| A14G C22G U64A | ≤ 0.5 |
| C5G U8A G41C U47A | 0.605 |
| U2G C11G A20U C24G C55A C61U | ≤ 0.5 |
| G9C U19C A40U A57U | ≤ 0.5 |
| U13C A21C G50A | 0.509 |
| A21G C22U C46U G56C | ≤ 0.5 |
| U2G C46G | 0.864 |
| U19G A65G | 1.03 |
| G10A C11A C60A | ≤ 0.5 |
| C4A G18C C46G | 0.503 |
| C4U A37G G39C | ≤ 0.5 |
| A15G C24G C66G G67A | 0.64 |
| A15U A43G G56C C60U | ≤ 0.5 |
| A14G U28A A45C U53A | ≤ 0.5 |
| U8A G10A U26G G58A | ≤ 0.5 |
| A20C C27U A69U | 0.81 |
| C27A C60U A69G | ≤ 0.5 |
| C4A A40C G41C | ≤ 0.5 |

| Variant | yeast fitness |
| --- | --- |
| C11A A42G A43G C61A | ≤ 0.5 |
| G48C C62G A65U | ≤ 0.5 |
| U32C G38C G50A A70G | ≤ 0.5 |
| C11U A40C G68A | 0.733 |
| C11A C24U C34U G58C C62G G67A | 0.544 |
| A20G C24U G52A A57G C66U | ≤ 0.5 |
| G25A C49U U59G | 0.54 |
| C4G G6A C22G C62U A70C | ≤ 0.5 |
| C5U A15G A20G C27G C33U G63A | ≤ 0.5 |
| A42U G67C | 0.69 |
| C5A U19C C22G C24A G39C A45C | 0.596 |
| C11G A15U C22U U32C A42G | ≤ 0.5 |
| A36C A37C U53G C66U A70C | 0.531 |
| U16C U35G G48C C66U | ≤ 0.5 |
| U8A G18A G67U A69C | ≤ 0.5 |
| G39A G48A | 0.94 |
| U16C C30U C34G | 0.579 |
| C22A C30U A42C A57U G67A A70U | ≤ 0.5 |
| C5A U59C | 0.807 |
| G10C A57C | ≤ 0.5 |
| C29G U35C U54C C61A | ≤ 0.5 |
| A20C C31A U59C | 0.599 |
| U19C C24U U64A | 0.73 |
| G6A G9A | 0.969 |

| Variant | yeast fitness |
| --- | --- |
| G56C A69U A70C | ≤ 0.5 |
| C4A C55A A69C A70U | ≤ 0.5 |
| C11G A57U | ≤ 0.5 |
| A21C A36C G56A | 0.562 |
| A14U G18C C34U | ≤ 0.5 |
| C29U C46A | 0.932 |
| C5G C11G A42G G68A | ≤ 0.5 |
| C5A C11G G48C G67C | ≤ 0.5 |
| C4G A21C | 0.609 |
| C11G U32G C33U A37U | ≤ 0.5 |
| G23C C24A G50A A70U | ≤ 0.5 |
| C62U U64A | 0.735 |
| A15C C27U C31A | ≤ 0.5 |
| C22A C55A A57U | ≤ 0.5 |
| U3A C11G C31G A65G | ≤ 0.5 |
| C5A C33G C49U C61G A69C | ≤ 0.5 |
| A20G G23C C31G G50A | ≤ 0.5 |
| G10C C24U C46U U64C | ≤ 0.5 |
| G18A G67C | 0.841 |
| C5U G38C G39C A40G G44A C46G G52A | ≤ 0.5 |
| C11G A45U | 0.666 |
| G6A A45C C46G G51C | ≤ 0.5 |
| A14U C49G A57U | ≤ 0.5 |
| C4G A20C C31U | 0.536 |

| Variant | yeast fitness |
| --- | --- |
| G18A U26A C27U C49U G58A | ≤ 0.5 |
| C31G A43U C46G A70U | 0.527 |
| C24G A42U C49U | ≤ 0.5 |
| C11A A14G C31G C34G C61U | ≤ 0.5 |
| U7C G41A A42C G50C G63A A70G | 0.555 |
| C22U U28A C29U G38A | ≤ 0.5 |
| C5A G9A G41A U53C U64A | ≤ 0.5 |
| U2C G48A | 0.928 |
| C4G C49A | 0.541 |
| A57C A69G | 0.562 |
| A21U C30A U32A U35G G67A | ≤ 0.5 |
| C4G C5U C27G C34A | ≤ 0.5 |
| A14C G17C C60U | ≤ 0.5 |
| U8A G51A | 0.63 |
| C27G C31U A57G | 0.562 |
| A21U C22U U59C | ≤ 0.5 |
| A20C A36G | 0.908 |
| C4U A21G C46A U64C | 0.676 |
| C33A C34G G50A A70U | ≤ 0.5 |
| G25C C31G C61G C66G | 0.674 |
| G17C C33U A43G | ≤ 0.5 |
| A14G A43U | 0.803 |
| G25A G38C A42C | ≤ 0.5 |
| U28A A37G | 0.658 |

| Variant | yeast fitness |
| --- | --- |
| A45U G68A A70C | 0.641 |
| G48C G52C A57C G58A | ≤ 0.5 |
| C34G A57U | 0.523 |
| C30A G51C C62G | ≤ 0.5 |
| C22A A36G G41A | 0.548 |
| U59G C62U | 0.875 |
| G9A C30G U32C A40G G50C A57U | ≤ 0.5 |
| G12A C30G A40C | ≤ 0.5 |
| C11G C24G G67C | 0.566 |
| C30G A65G | 0.639 |
| G12C U13C U16A | 0.704 |
| A36U C49U G58C C66U | ≤ 0.5 |
| U13G C34U A37U | ≤ 0.5 |
| C4G A15G U54A A70U | ≤ 0.5 |
| G10A G50A G51A | ≤ 0.5 |
| C30G U35A A65C | ≤ 0.5 |
| U54C A70G | 0.973 |
| G38A A65C | 0.707 |
| C5G G12C C49U A65C | 0.726 |
| C11U A21G U35C | 0.538 |
| C29U U35C G44C C49U A57U G63A | ≤ 0.5 |
| G23C A37U U47C C55U C60G C66U | ≤ 0.5 |
| C5U U8C G41C | 0.542 |
| C33U A42G C46A | 0.644 |

| Variant | yeast fitness |
| --- | --- |
| U2A C46A | 1.03 |
| A42U A57G G58A A70U | ≤ 0.5 |
| C5G C30G C66A | ≤ 0.5 |
| U3C C55A | 0.687 |
| C11U A15C C27G C30U C46A | ≤ 0.5 |
| G6A G10C C30A U32C A69U | 0.586 |
| U19C A20G G58A | 0.709 |
| U2C C46A | 0.942 |
| C30U G38C C55G C61U | ≤ 0.5 |
| C5G C29A G52A | 0.695 |
| U13A C30U | 0.802 |
| C24G C30A U47C G63A | ≤ 0.5 |
| G48A C66U | 0.97 |
| U28A A45G | 0.762 |
| A14C A42G A57U | ≤ 0.5 |
| U2G G12A U13A G25C U28A C33A G63C U64C C66U | ≤ 0.5 |
| C5A G67U | 0.865 |
| A15G U19C C29U A37G | ≤ 0.5 |
| C4G C29G C60A G67C | 0.564 |
| U7G A37G | 0.633 |
| C4U G41C C61A | ≤ 0.5 |
| G10C U13C C24G C55U | 0.64 |
| U26C U32C C33G A42C C49G G58C C62G | ≤ 0.5 |
| C11U A14C A40C G44C C55G | ≤ 0.5 |

| Variant | yeast fitness |
| --- | --- |
| C4A G9A A45G | ≤ 0.5 |
| U28A A37C C61G G68U | ≤ 0.5 |
| U3C C22U G23A | ≤ 0.5 |
| U8A G10C A20U G41U G51C | ≤ 0.5 |
| U2G G18C G23U U64A | 0.606 |
| C29A C62U | 0.723 |
| A20U C29U A57G A65G | ≤ 0.5 |
| G41C G48A C55A | 0.569 |
| U7C C31G C34U C55U G58A C61U | 0.666 |
| U3A C22G C29U G63A | ≤ 0.5 |
| C22U U32C G48C A57G G68C | ≤ 0.5 |
| C30U C49U G52A | 0.584 |
| U8A G41A A69U | ≤ 0.5 |
| A45C G51C U64C | ≤ 0.5 |
| C34G G52A | 0.562 |
| C11U G50A G56A | 0.781 |
| U16G G56C | ≤ 0.5 |
| G10A G17C C30G C33G C61A A69U | 0.581 |
| A43U C46A | 0.98 |
| U2G U16A | 1.15 |
| A21U A40C A42U C49U G50C C66U | 0.578 |
| C5G C29A C31A | 0.714 |
| C30U U47A | 0.695 |
